Assay results as given in ChEMBL document CHEMBL4190288, “Bioactive Azaphilone Derivatives from the Fungus Talaromyces aculeatus” (J Nat Prod, 2017).
Converted amounts (≈) assume the structure as drawn. The source made the active and inactive calls. The rule behind the calls is not given here.

Tests used:
Proteus vulgaris = assay: Antibacterial activity against Proteus vulgaris after 18 hrs by broth dilution method
Vibrio anguillarum = assay: Antibacterial activity against Vibrio anguillarum after 18 hrs by broth dilution method; format: functional
Outline: (§1)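 Conventional broth dilution MIC assay run on a panel of Gram-positive strains (Micrococcus lysodeikticus, Bacillus cereus, Bacillus megaterium) and Gram-negative strains (Proteus vulgaris, Vibrio anguillarum, Vibrio parahaemolyticus). Ciprofloxacin served as the positive control.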

Vibrio parahaemolyticus = assay: Antibacterial activity against Vibrio parahaemolyticus after 18 hrs by broth dilution method; format: functional; outline: as §1
Micrococcus luteus = assay: Antibacterial activity against Micrococcus lysodeikticus after 18 hrs by broth dilution method
Priestia megaterium = assay: Antibacterial activity against Bacillus megaterium after 18 hrs by broth dilution method
Bacillus cereus = assay: Antibacterial activity against Bacillus cereus after 18 hrs by broth dilution method
A549 = assay: Cytotoxicity against human A549 cells by SRB assay; format: functional, cell-based
Outline: (§2)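 Cytotoxicity tested on human HL-60, HeLa, A549 and K562 cell lines by a previously referenced method. Adriamycin was the positive control.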

HeLa = assay: Cytotoxicity against human HeLa cells by SRB assay; format: functional, cell-based; outline: as §2
Alpha glucosidase = Alpha glucosidase (Homo sapiens, UniProt O43451+P10253+P14410+Q2M2H8); assay: Inhibition of alpha-glucosidase (unknown origin) using p-nitrophenyl glycoside as substrate treated 20 mins post substrate addition measured for 1 min by spectrophotometric analysis; format: protein assay
Outline: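 In vitro α-glucosidase inhibition measured by a previously referenced procedure.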

HL-60 = assay: Cytotoxicity against human HL60 cells by MTT assay; format: functional, cell-based; outline: as §2
K562 = assay: Cytotoxicity against human K562 cells by MTT assay; format: functional, cell-based; outline: as §2

| SMILES | MIC (Proteus vulgaris) | MIC (Vibrio anguillarum) | MIC (Vibrio parahaemolyticus) | MIC (Micrococcus luteus) | MIC (Priestia megaterium) | MIC (Bacillus cereus) | Activity (A549) | Activity (HeLa) | IC50 (Alpha glucosidase) | Activity (HL-60) | Activity (K562) |
| --- | --- | --- | --- | --- | --- | --- | --- | --- | --- | --- | --- |
| O=C(O)c1cn(C2CC2)c2cc(N3CCNCC3)c(F)cc2c1=O [CIPROFLOXACIN] | 0.199 µg/mL (≈ 0.601 µM) | 0.199 to 0.52 µg/mL (≈ 0.601 to 1.57 µM) | 0.43 µg/mL (≈ 1.3 µM) | 0.099 µg/mL (≈ 0.299 µM) | 1.66 µg/mL (≈ 4.99 µM) | 0.43 µg/mL (≈ 1.3 µM) |  |  |  |  |  |
| C/C=C/C1=CC2=CC(=O)[C@@](C)(O)[C@@H](OC(=O)c3c(C)cc(O)cc3O)[C@@H]2CO1 |  | > 8.28 µg/mL |  |  |  |  | inactive | inactive | > 200 µM | inactive | inactive |
| COC(=O)CCC1=CC2=CC(=O)[C@@](C)(O)[C@@H](OC(=O)c3c(C)cc(O)cc3O)[C@@H]2CO1 |  | > 8.28 µg/mL |  |  |  |  | inactive | inactive | > 200 µM | inactive | inactive |
| COC(=O)C1=CC2=CC(=O)[C@@](C)(O)[C@@H](OC(=O)c3c(C)cc(O)cc3O)[C@@H]2CO1 |  | > 8.28 µg/mL |  |  |  |  | inactive | inactive | > 200 µM | inactive | inactive |
| Cc1cc(O)cc(O)c1C(=O)O[C@]1(C)C(=O)C=C2C=C(/C=C/CO)OC=C2C1=O |  |  |  |  |  |  | inactive | inactive | > 200 µM | inactive | inactive |
| Cc1cc(O)cc(O)c1C(=O)O[C@H]1C2=COC(/C=C/CO)=CC2=CC(=O)[C@@]1(C)O |  | > 8.28 µg/mL |  |  |  |  | inactive | inactive | > 200 µM | inactive | inactive |
| Cc1cc(O)cc(O)c1C(=O)O[C@H]1[C@@H]2COC(/C=C/C=O)=CC2=CC(=O)[C@@]1(C)O |  | 0.26 µg/mL (≈ 0.649 µM) |  |  |  |  | inactive | inactive | 22.9 µM | inactive | inactive |
| Cc1cc(O)cc(O)c1C(=O)O[C@H]1[C@@H]2COC(/C=C/CO)=CC2=CC(=O)[C@@]1(C)O [PINOPHILIN B] |  | > 8.28 µg/mL |  |  |  |  | inactive | inactive | > 200 µM | inactive | inactive |
| Cc1cc(O)cc(O)c1C(=O)O[C@H]1[C@@H]2COC(/C=C/C(=O)O)=CC2=CC(=O)[C@@]1(C)O |  | > 8.28 µg/mL |  |  |  |  | inactive | inactive | > 200 µM | inactive | inactive |
| COC(OC)C1=CC2=CC(=O)[C@@](C)(O)[C@@H](OC(=O)c3c(C)cc(O)cc3O)[C@@H]2CO1 |  | > 8.28 µg/mL |  |  |  |  | inactive | inactive | > 200 µM | inactive | inactive |
| Cc1cc(O)cc(O)c1C(=O)O[C@H]1[C@@H]2COC(/C=C/[C@H](C)O)=CC2=CC(=O)[C@@]1(C)O |  | > 8.28 µg/mL |  |  |  |  | inactive | inactive | 78.6 µM | inactive | inactive |
| C/C=C/C1=CC2=CC(=O)[C@@](C)(OC(=O)c3c(C)cc(O)cc3O)C(=O)C2=CO1 |  | 0.26 µg/mL (≈ 0.68 µM) |  |  |  |  | inactive | inactive | > 200 µM | inactive | inactive |
